Results published in ChEMBL document CHEMBL1131052, “Bis-substituted malonic acid hydroxamate derivatives as inhibitors of human neutrophil collagenase (MMP8)” (J Med Chem, 1998).
pKi: −log10 of the molar value.

Molecular target: Neutrophil collagenase (Homo sapiens, UniProt P22894)
Test: Inhibition of human neutrophil collagenase (Matrix metalloprotease-8)
Summary of the method: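 Catalytic domain of MMP8 (Phe79–Gly242) at 8 nM; fluorogenic substrate Dnp-Pro-Leu-Gly-Leu-Trp-Ala-D-Arg-NH2 at 1 × 10^-5 M; 10 mM CaCl2, 100 mM NaCl, 50 mM Tris/HCl pH 7.6, 25 °C. Initial hydrolysis rates were taken from the fluorescence rise at 350 nm over 100 s. IC50 values were fitted from these rates, and Ki values were derived from the kinetic data.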

Neutrophil collagenase, sequence (P22894 whole entry): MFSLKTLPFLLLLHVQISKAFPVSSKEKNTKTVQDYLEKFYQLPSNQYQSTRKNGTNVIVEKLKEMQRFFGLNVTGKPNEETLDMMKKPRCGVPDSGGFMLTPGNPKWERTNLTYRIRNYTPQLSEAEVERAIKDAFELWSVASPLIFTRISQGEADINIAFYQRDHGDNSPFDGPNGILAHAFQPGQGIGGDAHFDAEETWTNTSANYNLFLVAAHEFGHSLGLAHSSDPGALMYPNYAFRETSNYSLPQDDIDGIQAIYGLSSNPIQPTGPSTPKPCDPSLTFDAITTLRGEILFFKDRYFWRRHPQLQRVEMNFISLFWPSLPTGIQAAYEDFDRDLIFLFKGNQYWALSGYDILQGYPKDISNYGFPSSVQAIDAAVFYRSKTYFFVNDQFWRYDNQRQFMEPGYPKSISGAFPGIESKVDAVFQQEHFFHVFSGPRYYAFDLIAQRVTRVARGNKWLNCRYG

Row | Structure (SMILES) | pKi
1 | O=C(NO)C1(C(=O)NCc2ccccc2)Cc2ccccc2C1 | 5.82
2 | CC(Cc1ccccc1)(C(=O)NO)C(=O)NCc1ccccc1 (stereo not given) | 5.96
3 | CC(Cc1ccccc1)(C(=O)NO)C(=O)NCCc1ccccc1 (stereo not given) | 5.02
4 | CCOC(=O)C(C)(CC(C)C)C(=O)NO (stereo not given) | 4.39
5 | CC(Cc1ccccc1)(C(=O)NO)C(=O)NCCCCc1ccccc1 (stereo not given) | 6.42
6 | CC(Cc1ccccc1)(C(=O)NO)C(=O)NCc1ccc(C(=O)O)cc1 (stereo not given) | 4.39
7 | O=C(NO)C1(C(=O)NCCCc2ccccc2)Cc2ccccc2C1 | 6.52
8 | O=C(NO)C(O)(Cc1ccccc1)C(=O)NCc1ccccc1 (stereo not given) | 5.72

More lines, in order of rising pKi, values ahead:

Row | pKi | Structure (SMILES)
9 | 4.35 | CC(Cc1ccccc1)(C(=O)NO)C(=O)Nc1cccc2ccccc12 (stereo not given)
10 | 4.36 | CC(Cc1ccccc1)(C(=O)NO)C(=O)Nc1ccccc1 (stereo not given)
11 | 4.96 | CCOC(=O)C(C)(Cc1ccccc1)C(=O)NO (stereo not given)
12 | 5.09 | CC(Cc1ccccc1)(C(=O)NO)C(=O)N1CCc2ccccc2C1 (stereo not given)
13 | 5.64 | CC(=O)NC(Cc1ccccc1)(C(=O)NO)C(=O)NCc1ccccc1 (stereo not given)
14 | 5.72 | O=C(NO)C1(C(=O)NCCCc2ccccc2)Cc2ccccc2-c2ccccc2C1
15 | 6.62 | CC(Cc1ccccc1)(C(=O)NO)C(=O)NCCCc1ccccc1 (stereo not given)
